# PubChem BioAssay
# Calls of active or inactive are those of the source.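 The calls were made as follows, unless noted: active = GFP response above 150% of the DMSO level; inconclusive = fewer than 70 events counted for a yeast strain; inactive = the rest.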
# Experiments:
# [1] = hit retest on RPL19A-GFP reporter strain – cell-based, S. cerevisiae, flow cytometry, cherry picks, mother/daughter gates, confirmation (AID 2270;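 active = GFP response below 50% of the DMSO control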); settings: 3 h, at 10 µM, stronger effect = lower value, 100 = same GFP as DMSO wells
# [2] = yeast TOR pathway reporter LAP4-GFP change – cell-based, cherry picks, flow cytometry, mother/daughter gates, confirmation (AID 2271;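 active = GFP response above 150% of the DMSO control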;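 also: ratio of sample to DMSO plate mean so 100% equals DMSO level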); settings: S. cerevisiae LAP4-GFP strain, 3 h, at 10 µM, stronger effect = higher value, 100 means same as DMSO control
# In short: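 Test system: GFP-fusion yeast strain. Medium: synthetic complete (SC) yeast growth medium. Timing: 3 h treatment at 30 °C with rotation. Measured by: GFP by flow cytometry. Control set: positive rapamycin (400 ng/mL), negative DMSO.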
# [3] = TOR pathway reporter MEP2-GFP, retest of hits – S. cerevisiae, flow cytometry GFP, cherry picks, confirmation (AID 2272;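 active = GFP response above 150% of the DMSO control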;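 also: ratio of well signal to plate DMSO mean so 100% equals DMSO level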); settings: S. cerevisiae MEP2-GFP strain, 3 h, at 10 µM, stronger effect = higher value
# [4] = yeast AGP1-GFP fluorescence change, single-dose – cell-based, flow cytometry, S. cerevisiae, cherry picks, confirmation (AID 2273);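 also: median GFP channel fluorescence over the whole cell population gate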; settings: S. cerevisiae AGP1-GFP strain, 3 h, at 10 µM
# [5] = TOR pathway CIT2 reporter hit retest – S. cerevisiae, GFP fusion, cherry picks, mother/daughter gates, confirmation (AID 2274); settings: S. cerevisiae CIT2-GFP strain, flow cytometry, 3 h, at 10 µM, stronger effect = higher value
# [6] = measured here: daughter cell gate
# [7] = measured here: mother cell gate
# [8] = measured here: daughter cell gate response
# [9] = measured here: mother cell gate response
Compound,GFP response vs DMSO [1],"GFP response vs DMSO [1, 6] [%]","GFP response vs DMSO [1, 7] [%]",GFP response relative to DMSO [2],"GFP response relative to DMSO [2, 8] [%]","GFP response relative to DMSO [2, 9] [%]",GFP response vs DMSO [3],"GFP response, % of DMSO [4]","GFP response, % of DMSO [5]","GFP response, % of DMSO [5, 6] [%]","GFP response, % of DMSO [5, 7] [%]"
Cc1ccc2c(c1)c1c(c(=O)n(-c3ccccc3C)c(=O)n1CC(=O)NCC1CCCO1)n2C (stereo not given),98.4% (inactive),99.9,97.2,102% (inactive),101,101,100% (inactive),98.3% (inactive),103% (inactive),103,102
CC1(C)CCN2CCC(C)(C)c3c(O)ccc1c32,105% (inactive),105,107,115% (inactive),123,115,139% (inactive),101% (inactive),121% (inactive),123,119
CCOc1ccc(S(=O)(=O)N2CCc3ccccc3C2)cc1,99.7% (inactive),97.8,100,101% (inactive),95,102,97.5% (inactive),96.2% (inactive),92.1% (inactive),92.7,91
CC(=O)Oc1oc(-c2ccccc2)nc1C=Nc1ccc(N(C)C)cc1,100% (inactive),100,99.2,95% (inactive),91,98.3,95.7% (inactive),97% (inactive),92.6% (inactive),91.5,92.3
O=[N+]([O-])c1ccc(N=Nc2c(Cl)cc(O)cc2Cl)cc1,91.9% (inactive),84.8,85.2,252% (active),150,230,112% (inactive),91.4% (inactive),96.4% (inactive),96.4,82.8
COc1cc(/C=C2\C(=O)N(CCC#N)N=C2C)c(Br)cc1OC(C)C,105% (inactive),103,102,165% (active),145,168,107% (inactive),100% (inactive),93.9% (inactive),94.8,90.2
OCC[n+]1ccc(/C=C/c2c[nH]c3ccccc23)cc1,108% (inactive),106,108,140% (inactive),143,141,164% (inactive),104% (inactive),141% (inactive),142,143
CCOC(=O)C1=C(C)N=C2SC(C(=O)OC)=CC(=O)N2C1c1ccc(F)cc1 (stereo not given),103% (inactive),101,100,119% (inactive),110,124,91.3% (inactive),90.2% (inactive),96.5% (inactive),94.8,94.4
CS(=O)(=O)N1N=C(c2ccco2)CC1c1ccc(Cl)cc1 (stereo not given),101% (inactive),102,101,96.5% (inactive),97.9,94.6,104% (inactive),101% (inactive),101% (inactive),100,100
CCCCOc1c(Br)cc(/C=C2\N=C(C)OC2=O)cc1OCC,97.8% (inactive),98.4,97.7,106% (inactive),102,106,100% (inactive),101% (inactive),98.3% (inactive),99.1,98.5
O=C1CC(SCc2nc3ccccc3[nH]2)C(=O)N1c1ccc(F)cc1 (stereo not given),102% (inactive),101,100,110% (inactive),108,109,110% (inactive),106% (inactive),108% (inactive),108,107
Cc1ccc(N2C(=O)c3ccccc3NC2c2ccccc2O)cc1 (stereo not given),97.2% (inactive),98.1,98.4,97.9% (inactive),96,96.1,109% (inactive),96.6% (inactive),103% (inactive),105,103
O=C1c2ccccc2C(=O)C2OC12 (stereo not given),101% (inactive),99.6,88.1,218% (active),179,201,226% (active),133% (inactive),101% (inactive),100,85.8
CCN(CC)N=Nc1[nH]nc2nc(C)cc(C)c12,127% (inactive),103,118,120% (inactive),102,116,137% (inactive),120% (inactive),133% (inactive),123,134
Cc1cc(O)c(C(=O)/C=C/c2ccccc2O)c(=O)o1,101% (inactive),98.9,101,119% (inactive),109,125,105% (inactive),90.2% (inactive),89.8% (inactive),91.7,86.7
